# Reference: ChEMBL document CHEMBL1137646, “Intracellular metabolism and persistence of the anti-human immunodeficiency virus activity of 2',3'-didehydro-3'-deoxy-4'-ethynylthymidine, a novel thymidine analog” (Antimicrob Agents Chemother, 2007)
# Activity calls are given as the source filed them. No cut-off for these calls is given here.
# Assays:
# [1] = Half life in plasma of HIV1-infected patient administered as single dose; type: ADME, cell-free; settings: human
# [2] = test system: Human immunodeficiency virus 1; test: Antiviral activity against 0.1 MOI HIV1 3B infected in human TZM-b1 cells assessed as inhibition of viral replication after 24 hrs by luciferase assay; type: functional, organism-based
# How it was run: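 TZM-bl cells in phenol red-free RPMI 1640 were infected with HIV-1 IIIB (MOI 0.1) at the time of adding drug at various concentrations, and drug and virus stayed together for 24 h. Lysate luciferase was measured with uninfected background subtracted, in quintuple wells. Inhibition was the mean signal relative to drug-free infected cells.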
# [3] = test system: Human immunodeficiency virus 1; test: Antiviral activity against 0.1 MOI HIV1 3B in 24 hrs pretreated human TZM-b1 cells infected 24 hrs post drug removal assessed as inhibition of viral replication at 0.04 to 0.18 uM measured 24 hrs postinfection by luciferase assay; type: functional, organism-based
# How it was run: (§1)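 TZM-bl cells (kept in DMEM) were plated at 0.5 x 10^4 per well in phenol red-free RPMI 1640 and left to adhere 15-18 h at 37°C. They were then exposed to drug for 24 h with quintuple wells per concentration. Medium was changed to remove drug, and cells were infected with HIV-1 IIIB at MOI 0.1 at 0, 24 or 48 h after removal. Luciferase was read 24 h post-infection after subtracting the uninfected background. Inhibition is expressed relative to drug-free control wells.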
# [4] = test system: Human immunodeficiency virus 1; test: Antiviral activity against 0.1 MOI HIV1 3B infected in human TZM-b1 cells assessed as inhibition of viral replication at 0.14 uM after 24 hrs by luciferase assay; type: functional; settings: Human immunodeficiency virus 1, 3B, TZM-b1, 24 h
# How it was run: (§2)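 TZM-bl cells were plated at 0.5 x 10^4 per well in phenol red-free RPMI 1640 and allowed to adhere 15-18 h at 37°C. After a medium change, drug was added with quintuple wells per concentration, and cells were infected at the same time with HIV-1 IIIB at MOI 0.1. After 24 h, cells were lysed and luciferase was read minus the uninfected background. Values are percentage of mean luminescence in drug-free wells.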
# [5] = test system: Human immunodeficiency virus 1; test: Antiviral activity against 0.1 MOI HIV1 3B infected in human TZM-b1 cells assessed as inhibition of viral replication at 0.11 uM after 24 hrs by luciferase assay; type: functional; settings: Human immunodeficiency virus 1, 3B, TZM-b1, 24 h; how it was run: as §2
# [6] = Half life in plasma of HIV1-infected patient; type: ADME, cell-free; settings: human
# [7] = test system: Human immunodeficiency virus 1; test: Antiviral activity against 0.1 MOI HIV1 3B infected in human TZM-b1 cells assessed as inhibition of viral replication at 0.18 uM after 24 hrs by luciferase assay; type: functional; settings: Human immunodeficiency virus 1, 3B, TZM-b1, 24 h; how it was run: as §2
# [8] = test system: Human immunodeficiency virus 1; test: Antiviral activity against 0.1 MOI HIV1 3B in 24 hrs pretreated human TZM-b1 cells infected 0 hr post drug removal assessed as inhibition of viral replication at 0.18 uM measured 24 hrs postinfection by luciferase assay; type: functional; settings: Human immunodeficiency virus 1, 3B; how it was run: as §1
# [9] = test system: Human immunodeficiency virus 1; test: Antiviral activity against 0.1 MOI HIV1 3B in 24 hrs pretreated human TZM-b1 cells infected 48 hrs post drug removal assessed as inhibition of viral replication at 0.04 to 0.18 uM measured 24 hrs postinfection by luciferase assay; type: functional, organism-based; how it was run: as §1
# RKO [10] = test: Induction of thymidylate kinase expression in human RKO cells expressing Tet-On gene after 48 hrs by Western blotting; type: functional, cell-based
# How it was run: (§3)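 Tet-On TMPK RKO cells were grown with doxycycline at 0, 50 or 3,000 ng/ml to induce TMPK. Expression was assessed by Western blotting with actin as the internal control.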
# RKO [11] = test: Induction of 3-phosphoglycerate kinase expression in human RKO cells expressing Tet-On gene at 100 ng/ml after 72 hrs by Western blotting relative to control
# RKO [12] = test: Induction of thymidylate kinase expression in human RKO cells expressing Tet-On gene after 48 hrs by Western blotting relative to control; type: functional; how it was run: as §3
# CCRF-CEM [13] = test: Drug metabolism in human CEM cells assessed as radioactive stavudine diphosphate accumulation at 2 uM assessed per 10^6 cells; type: ADME, cell-based; settings: TDE = time-dependent effect
# How it was run: (§4)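 CEM cells (2 x 10^7/ml) in RPMI 1640 with 10% dialyzed FBS were incubated at 37°C with 2 µM [3H]analog (75 mCi/mmol) and harvested at 2, 4, 8, 12, 16 and 24 h. Cells were washed in ice-cold PBS with 20 µM dipyridamole and extracted with 15% TCA. Neutralized extracts were separated on a Partisil SAX column with an H2O to 300 mM potassium phosphate gradient and radiometric detection, reported as pmol/10^6 cells, mean ± SD of three experiments.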
# CCRF-CEM [14] = test: Drug metabolism in human CEM cells assessed as radioactive zidovudine monophosphate accumulation at 2 uM after 2 hrs assessed per 10^6 cells; type: ADME, cell-based; how it was run: as §4
# CCRF-CEM [15] = test: Drug metabolism in human CEM cells assessed as radioactive zidovudine triphosphate accumulation at 2 uM after 2 hrs assessed per 10^6 cells; type: ADME, cell-based; how it was run: as §4
# CCRF-CEM [16] = test: Drug metabolism in human CEM cells assessed as radioactive 2', 3'-didehydro-3'-deoxy-4'-ethynylthymidine triphosphate accumulation at 2 uM after 12 hrs assessed per 10^6 cells; type: ADME, cell-based; how it was run: as §4
# CCRF-CEM [17] = test: Drug metabolism in human CEM cells assessed as radioactive stavudine triphosphate accumulation at 2 uM assessed per 10^6 cells; type: ADME, cell-based; settings: TDE = time-dependent effect; how it was run: as §4
# CCRF-CEM [18] = test: Drug metabolism in human CEM cells assessed as radioactive zidovudine triphosphate accumulation at 2 uM assessed per 10^6 cells; type: ADME, cell-based; settings: TDE = time-dependent effect; how it was run: as §4
# CCRF-CEM [19] = test: Drug metabolism in human CEM cells assessed as radioactive 2', 3'-didehydro-3'-deoxy-4'-ethynylthymidine diphosphate accumulation at 2 uM assessed per 10^6 cells; type: ADME, cell-based; settings: TDE = time-dependent effect; how it was run: as §4
# CCRF-CEM [20] = test: Stability in human CEM cells assessed as intracellular radioactive phosphorylated metabolite accumulation at 2 uM incubated for 24 hrs measured after 8 hrs of compound removal assessed per 10^6 cells; type: ADME, cell-based
# How it was run: (§5)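 CEM cells were loaded with 2 µM [3H]analog (75 mCi/mmol) for 24 h, washed, and resuspended in drug-free medium. Intracellular metabolites were then measured by SAX-HPLC with radiometric detection at 0, 2, 4, 8, 12 and 24 h after removal. Values are pmol/10^6 cells, mean ± SD of three experiments.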
# CCRF-CEM [21] = test: Stability in human CEM cells assessed as intracellular radioactive triphosphate metabolite accumulation at 2 uM incubated for 24 hrs measured after 24 hrs of compound removal assessed per 10^6 cells; type: ADME, cell-based; how it was run: as §5
# [22] = test system: Human immunodeficiency virus 1; test: Antiviral activity against 0.1 MOI HIV1 3B in 24 hrs pretreated human TZM-b1 cells infected 24 hrs post drug removal assessed as inhibition of viral replication at 0.04 to 0.22 uM measured 24 hrs postinfection by luciferase assay; type: functional, organism-based
# How it was run: (§6)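 TZM-bl cells were plated in phenol red-free RPMI 1640, allowed to adhere 15–18 h at 37°C, then exposed to a range of drug concentrations for 24 h. Medium was changed to remove extracellular drug, and cells were infected with HIV-1 IIIB (MOI 0.1) at 0, 24 or 48 h after removal. Luciferase was read 24 h post-infection with uninfected-cell background subtracted, in quintuple wells, and expressed relative to no-drug wells.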
# CCRF-CEM [23] = test: Drug metabolism in human CEM cells assessed as radioactive 2', 3'-didehydro-3'-deoxy-4'-ethynylthymidine diphosphate accumulation at 2 uM after 12 hrs assessed per 10^6 cells; type: ADME, cell-based; how it was run: as §4
# [24] = test system: Human immunodeficiency virus 1; test: Antiviral activity against 0.1 MOI HIV1 3B infected in human TZM-b1 cells assessed as inhibition of viral replication at 0.13 uM after 24 hrs by luciferase assay; type: functional; settings: Human immunodeficiency virus 1, 3B, TZM-b1, 24 h; how it was run: as §2
# CCRF-CEM [25] = test: Drug metabolism in human CEM cells assessed as radioactive zidovudine diphosphate accumulation at 2 uM assessed per 10^6 cells; type: ADME, cell-based; settings: TDE = time-dependent effect; how it was run: as §4
# CCRF-CEM [26] = test: Drug metabolism in human CEM cells assessed as radioactive 2', 3'-didehydro-3'-deoxy-4'-ethynylthymidine monophosphate accumulation at 2 uM assessed per 10^6 cells; type: ADME, cell-based; settings: TDE = time-dependent effect; how it was run: as §4
# [27] = test system: Human immunodeficiency virus 1; test: Antiviral activity against 0.1 MOI HIV1 3B in 24 hrs pretreated human TZM-b1 cells infected 48 hrs post drug removal assessed as inhibition of viral replication at 0.04 to 0.22 uM measured 24 hrs postinfection by luciferase assay; type: functional, organism-based; how it was run: as §6
# [28] = test system: Human immunodeficiency virus 1; test: Antiviral activity against 0.1 MOI HIV1 3B infected in human TZM-b1 cells assessed as inhibition of viral replication at 0.02 uM after 24 hrs by luciferase assay; type: functional; settings: Human immunodeficiency virus 1, 3B, TZM-b1, 24 h; how it was run: as §2
# CCRF-CEM [29] = test: Drug metabolism in human CEM cells assessed as radioactive zidovudine monophosphate accumulation at 2 uM assessed per 10^6 cells; type: ADME, cell-based; settings: TDE = time-dependent effect; how it was run: as §4
# CCRF-CEM [30] = test: Drug metabolism in human CEM cells assessed as radioactive 2', 3'-didehydro-3'-deoxy-4'-ethynylthymidine triphosphate accumulation at 2 uM assessed per 10^6 cells; type: ADME, cell-based; settings: TDE = time-dependent effect; how it was run: as §4
# CCRF-CEM [31] = test: Drug metabolism in human CEM cells assessed as radioactive 2', 3'-didehydro-3'-deoxy-4'-ethynylthymidine monophosphate accumulation at 2 uM after 12 hrs assessed per 10^6 cells; type: ADME, cell-based; how it was run: as §4
# CCRF-CEM [32] = test: Drug metabolism in human CEM cells assessed as radioactive stavudine monophosphate accumulation at 2 uM assessed per 10^6 cells; type: ADME, cell-based; settings: TDE = time-dependent effect; how it was run: as §4
# [33] = test system: Human immunodeficiency virus 1; test: Antiviral activity against 0.1 MOI HIV1 3B infected in human TZM-b1 cells assessed as inhibition of viral replication at 0.22 uM after 24 hrs by luciferase assay; type: functional; settings: Human immunodeficiency virus 1, 3B, TZM-b1, 24 h; how it was run: as §2
# CCRF-CEM [34] = test: Drug metabolism in human CEM cells assessed as radioactive zidovudine diphosphate accumulation at 2 uM after 2 hrs assessed per 10^6 cells; type: ADME, cell-based; how it was run: as §4
compound,measurement,setting,value
Cc1ccnc2c1NC(=O)c1cccnc1N2C1CC1 [NEVIRAPINE],half-life,[1],30 h
same,inhibition,[2],Dose-dependent effect
same,inhibition,[3],inactive
same,inhibition at 0.14 µM,[4],50%
same,inhibition at 0.11 µM,[5],50%
same,half-life,[6],30 h
same,inhibition at 0.18 µM,[7],50%
same,inhibition at 0.18 µM,[8],< 50%
same,inhibition,[9],inactive
C[C@H]1c2cccc(O)c2C(=O)C2=C(O)[C@]3(O)C(=O)C(C(N)=O)=C(O)[C@@H](N(C)C)[C@@H]3[C@@H](O)[C@@H]21.O [DOXYCYCLINE],Activity,RKO [10],Dose-dependent effect
same,fold change (FC),RKO [11],3
same,fold change (FC),RKO [12],5
Cc1cn([C@H]2C[C@H](N=[N+]=[N-])[C@@H](CO)O2)c(=O)[nH]c1=O [ZIDOVUDINE],Activity,CCRF-CEM [13],tde
same,Activity,CCRF-CEM [14],90 pmol
same,Activity,CCRF-CEM [15],90 pmol
same,Activity,CCRF-CEM [16],18 pmol
same,inhibition,[2],Dose-dependent effect
same,Activity,CCRF-CEM [17],tde
same,Activity,CCRF-CEM [18],tde
same,Activity,CCRF-CEM [19],tde
same,Stability,CCRF-CEM [20],2.33 pmol
same,Stability,CCRF-CEM [21],0.14 pmol
same,inhibition,[22],inactive
same,Activity,CCRF-CEM [23],18 pmol
same,inhibition at 0.13 µM,[24],50%
same,Activity,CCRF-CEM [25],tde
same,Activity,CCRF-CEM [26],tde
same,inhibition,[27],inactive
same,inhibition at 0.02 µM,[28],50%
same,Activity,CCRF-CEM [29],tde
same,Activity,CCRF-CEM [30],tde
same,inhibition at 0.18 µM,[7],50%
same,Activity,CCRF-CEM [31],18 pmol
same,Activity,CCRF-CEM [32],tde
same,inhibition at 0.22 µM,[33],50%
same,Activity,CCRF-CEM [34],90 pmol
